The source made the active and inactive calls. The rule behind the calls is not given here.
Columns and labels:
[1] = biological target: T1, 5-hydroxytryptamine receptor 2C (Homo sapiens) (UniProt P28335); experiment: Agonist activity at human 5HT2C receptor expressed in HEK293 cells assessed as induction of intracellular calcium release by fluorescence assay relative to 5HT; assay type: functional, cell-based
T1 sequence (whole entry): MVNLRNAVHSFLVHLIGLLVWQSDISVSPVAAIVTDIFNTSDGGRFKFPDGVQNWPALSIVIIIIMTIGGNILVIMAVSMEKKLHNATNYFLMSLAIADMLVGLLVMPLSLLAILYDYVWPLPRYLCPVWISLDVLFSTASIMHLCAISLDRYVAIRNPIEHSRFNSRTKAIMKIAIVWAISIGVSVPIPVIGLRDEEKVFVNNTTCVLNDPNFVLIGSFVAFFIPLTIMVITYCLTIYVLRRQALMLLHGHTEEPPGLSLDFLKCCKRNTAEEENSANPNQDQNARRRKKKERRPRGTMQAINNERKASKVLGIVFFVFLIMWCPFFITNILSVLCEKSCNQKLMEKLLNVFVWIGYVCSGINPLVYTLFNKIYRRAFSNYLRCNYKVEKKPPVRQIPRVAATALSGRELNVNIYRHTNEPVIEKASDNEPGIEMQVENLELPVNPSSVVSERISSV
How it was run: (§1)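 Stable polyclonal 5-HT2A or 5-HT2C HEK293 cells seeded on poly-D-lysine plates (6 × 10⁴ cells/well). Next day loaded with Fluo-4/AM for 1 h at 37 °C in HBSS/20 mM HEPES/1 mM CaCl₂/1 mM MgCl₂/2.5 mM probenecid, pH 7.4. Fluorescence (485 ex/525 em) recorded before and up to 90 s after agonist. Response relative to 5-HT on the same plate. Duplicate, at least three times.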

[2] = biological target: T2, 5-hydroxytryptamine receptor 2A (Homo sapiens, UniProt P28223); experiment: Agonist activity at human 5HT2A receptor expressed in HEK293 cells assessed as induction of intracellular calcium release by fluorescence assay relative to 5HT; assay type: functional, cell-based; how it was run: as §1
T2 sequence (P28223 whole entry): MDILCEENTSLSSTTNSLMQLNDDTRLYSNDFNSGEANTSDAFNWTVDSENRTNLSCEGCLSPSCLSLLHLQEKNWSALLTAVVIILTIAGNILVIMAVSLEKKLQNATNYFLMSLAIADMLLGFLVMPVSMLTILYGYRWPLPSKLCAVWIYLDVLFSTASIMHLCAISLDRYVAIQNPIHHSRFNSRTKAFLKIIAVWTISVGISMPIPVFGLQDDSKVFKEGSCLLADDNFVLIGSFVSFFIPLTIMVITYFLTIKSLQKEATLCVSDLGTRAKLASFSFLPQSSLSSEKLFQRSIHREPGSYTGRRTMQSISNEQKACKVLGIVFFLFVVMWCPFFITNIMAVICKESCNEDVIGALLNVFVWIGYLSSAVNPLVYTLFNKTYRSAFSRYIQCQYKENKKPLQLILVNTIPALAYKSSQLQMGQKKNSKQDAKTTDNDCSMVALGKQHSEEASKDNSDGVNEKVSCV

[3] = biological target: T2, 5-hydroxytryptamine receptor 2A; experiment: Agonist activity at human 5HT2A receptor expressed in HEK293 cells assessed as induction of intracellular calcium release measured for 90 secs by fluorescence assay; assay type: functional, cell-based
[4] = biological target: T3, 5-hydroxytryptamine receptor 2C (Homo sapiens, UniProt P28335); experiment: Agonist activity at human 5HT2C receptor expressed in HEK293 cells assessed as accumulation of IP1 incubated for 1 hr at 37 degC followed by 15 mins at RT by TR-FRET assay; assay type: functional, cell-based
T3 sequence (P28335 whole entry): T1 sequence (whole entry)

[5] = biological target: T2, 5-hydroxytryptamine receptor 2A; experiment: Agonist activity at human 5HT2A receptor expressed in HEK293 cells assessed as accumulation of IP1 incubated for 1 hr at 37 degC followed by 15 mins at RT by TR-FRET assay; assay type: functional, cell-based
[6] = biological target: T3, 5-hydroxytryptamine receptor 2C; experiment: Agonist activity at human 5HT2C receptor expressed in HEK293 cells assessed as induction of intracellular calcium release measured for 90 secs by fluorescence assay; assay type: functional, cell-based; settings: read-out: EC50
[7] = biological target: T3, 5-hydroxytryptamine receptor 2C; experiment: Displacement of [3H]mesulergine from human 5HT2C receptor expressed in tsA201 cell membranes after 1 hr by scintillation counting analysis
[8] = biological target: T1, 5-hydroxytryptamine receptor 2C (Homo sapiens); experiment: Agonist activity at human 5HT2C receptor expressed in HEK293 cells assessed as accumulation of IP1 incubated for 1 hr at 37 degC followed by 15 mins at RT by TR-FRET assay relative to 5HT; assay type: functional, cell-based
How it was run: (§2)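 Polyclonal HEK293 lines stably expressing human 5-HT2A (variant 1) or 5-HT2C (INI isoform), detached and suspended at 1 × 10⁷ cells/mL in HBSS with 20 mM HEPES, 1 mM CaCl₂, 1 mM MgCl₂, pH 7.4. Ligands in buffer with 40 mM LiCl. Incubated 1 h at 37 °C, then 15 min RT. IP1 read by HTRF 665/615 ratio. Triplicate, at least four times.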

[9] = biological target: T2, 5-hydroxytryptamine receptor 2A; experiment: biochemical; assay type: cell-based, tsA201
[10] = biological target: T2, 5-hydroxytryptamine receptor 2A; experiment: Agonist activity at human 5HT2A receptor expressed in HEK293 cells assessed as accumulation of IP1 incubated for 1 hr at 37 degC followed by 15 mins at RT by TR-FRET assay relative to 5HT; assay type: functional, cell-based; how it was run: as §2
[11] = biological target: T2, 5-hydroxytryptamine receptor 2A; experiment: Agonist activity at human 5HT2A receptor expressed in HEK293 cells assessed as induction of intracellular calcium release up to 1000 uM measured up to 90 secs by fluorescence assay; assay type: functional, cell-based; how it was run: as §1
[12] = biological target: T3, 5-hydroxytryptamine receptor 2C; experiment: Antagonist activity at human 5HT2C receptor expressed in HEK293 cells assessed as inhibition of 5HT-induced intracellular calcium release measured for 90 secs by fluorescence assay; assay type: functional, cell-based
[13] = biological target: T2, 5-hydroxytryptamine receptor 2A; assay type: functional, cell-based, HEK293
[14] = biological target: T4, 5-hydroxytryptamine receptor 2C (Rattus norvegicus, UniProt P08909); experiment: (§3) Displacement of [125I]-N-(p-I-Bn)-THAZ from 5HT2C receptor in rat cerebral cortex membrane after 1 hr by scintillation counting analysis; assay type: cell membranes
T4 sequence (P08909 whole entry): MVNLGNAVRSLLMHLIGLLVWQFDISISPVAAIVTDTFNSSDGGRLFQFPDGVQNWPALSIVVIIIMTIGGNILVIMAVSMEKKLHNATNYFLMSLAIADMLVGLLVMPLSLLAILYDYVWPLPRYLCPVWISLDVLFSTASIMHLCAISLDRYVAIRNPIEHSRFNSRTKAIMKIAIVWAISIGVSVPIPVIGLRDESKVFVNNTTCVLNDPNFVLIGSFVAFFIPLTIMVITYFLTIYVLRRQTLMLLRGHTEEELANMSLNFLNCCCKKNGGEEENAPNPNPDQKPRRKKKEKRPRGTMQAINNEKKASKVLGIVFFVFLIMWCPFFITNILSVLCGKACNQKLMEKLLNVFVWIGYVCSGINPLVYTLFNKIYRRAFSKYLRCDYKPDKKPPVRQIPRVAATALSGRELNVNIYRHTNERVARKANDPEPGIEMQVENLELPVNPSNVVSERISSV

[15] = biological target: T5, 5-hydroxytryptamine receptor 2C (Rattus norvegicus) (UniProt P08909); experiment: as §3; assay type: cell membranes
T5 sequence (whole entry): T4 sequence (P08909 whole entry)

[16] = biological target: T5, 5-hydroxytryptamine receptor 2C (Rattus norvegicus); experiment: Displacement of [125I]-N-(p-I-Bn)-THAZ from 5HT2C receptor in rat midbrain membrane after 1 hr by scintillation counting analysis; assay type: cell membranes
[17] = biological target: T5, 5-hydroxytryptamine receptor 2C (Rattus norvegicus); experiment: Displacement of [125I]-N-(p-I-Bn)-THAZ from 5HT2C receptor in rat cerebellum membrane after 1 hr by scintillation counting analysis; assay type: cell membranes
[18] = biological target: T5, 5-hydroxytryptamine receptor 2C (Rattus norvegicus); experiment: Displacement of [125I]-N-(p-I-Bn)-THAZ from 5HT2C receptor in rat hippocampal membrane after 1 hr by scintillation counting analysis; assay type: cell membranes; settings: Hippocampus
[19] = biological target: T5, 5-hydroxytryptamine receptor 2C (Rattus norvegicus); experiment: Displacement of [125I]-N-(p-I-Bn)-THAZ from 5HT2C in rat cerebral cortex membrane up to 50 uM after 1 hr by scintillation counting analysis; assay type: cell membranes
[20] = biological target: T2, 5-hydroxytryptamine receptor 2A; experiment: Agonist activity at human 5HT2A receptor expressed in HEK293 cells assessed as induction of intracellular calcium release at 100 to 1000 uM by fluorescence assay; assay type: functional, cell-based
How it was run: (§4)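 Stable polyclonal h5-HT2A or h5-HT2C HEK293 cells plated on poly-D-lysine wells, loaded next day with Fluo-4/AM for 1 h at 37 °C. Buffer was HBSS with 20 mM HEPES, 1 mM CaCl₂, 1 mM MgCl₂, 2.5 mM probenecid, pH 7.4. Fluorescence read at 485/525 nm before and up to 90 s after agonist addition. Responses normalised to 5-HT on the same plate. Duplicate, 4−10 experiments.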

[21] = biological target: T1, 5-hydroxytryptamine receptor 2C (Homo sapiens); experiment: Agonist activity at human 5HT2C receptor expressed in HEK293 cells assessed as induction of intracellular calcium release at 100 to 1000 uM by fluorescence assay; assay type: functional, cell-based; how it was run: as §4
[22] = biological target: T1, 5-hydroxytryptamine receptor 2C (Homo sapiens); experiment: Ratio of EC50 for human 5HT2C receptor by calcium fiux-based fluorescence assay to […] accumulation-based TR-FRET assay; assay type: functional
[23] = biological target: T2, 5-hydroxytryptamine receptor 2A; experiment: Ratio of EC50 for human 5HT2A receptor by calcium fiux-based fluorescence assay to EC50 for 5HT2A by IP1 accumulation-based TR-FRET assay; assay type: functional
[24] = biological target: T1, 5-hydroxytryptamine receptor 2C (Homo sapiens); experiment: Agonist activity at human 5HT2C receptor expressed in HEK293 cells assessed as induction of intracellular calcium release up to 1000 uM measured up to 90 secs by fluorescence assay; assay type: functional, cell-based; how it was run: as §1
[25] = biological target: T2, 5-hydroxytryptamine receptor 2A; experiment: Antagonist activity at human 5HT2A receptor expressed in HEK293 cells assessed as inhibition of 5HT-induced intracellular calcium release at 1 mM measured for 90 secs by fluorescence assay; assay type: functional, cell-based
How it was run: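 Fluo-4/Ca²⁺ read-out in stable h5-HT2A or h5-HT2C HEK293 cells (HBSS/HEPES/probenecid buffer, pH 7.4). Antagonist was added after the dye-loading wash, then cells were challenged with an EC₇₅−EC₈₅ concentration of 5-HT. Emission at 525 nm was monitored up to 90 s after agonist addition. Duplicate, repeated in independent experiments.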

[26] = biological target: T2, 5-hydroxytryptamine receptor 2A; experiment: Agonist activity at human 5HT2A receptor expressed in HEK293 cells assessed as induction of intracellular calcium release at 1 mM measured for 90 secs by fluorescence assay; assay type: functional, cell-based; how it was run: as §4

Clc1cccc(COc2cncc(N3CCNCC3)n2)c1
Emax [1]: 103% | Emax [2]: 88% | EC50 ([3]; read-out: EC50): 0.076 µM | EC50 [4]: 0.0081 µM | EC50 [5]: 0.14 µM | EC50 [6]: 0.0019 µM | Ki [7]: 0.0093 µM | Emax [8]: 109% | Ki ([9]; read-out: Ki): 0.081 µM | Emax [10]: 90%

COc1noc2c1CCNCC2
Emax [1]: 80% | EC50 [6]: 12 µM | Activity [11]: Active | Ki [7]: 300 µM | Ki ([9]; read-out: Ki): 300 µM

Clc1cncc(N2CCNCC2)n1 [MK-212]
Emax [1]: 93% | Emax [2]: 97% | EC50 ([3]; read-out: EC50): 0.42 µM | EC50 [4]: 0.16 µM | EC50 [5]: 1.2 µM | EC50 [6]: 0.028 µM | Ki [7]: 3.4 µM | Emax [8]: 93% | Ki ([9]; read-out: Ki): 21 µM | Emax [10]: 101%

OC(c1ccccc1)C1CCN(CCc2ccccc2)CC1 (stereo unspecified) [GLEMANSERIN]
Ki [12]: 10 µM | Ki ([13]; read-out: pKi (converted)): 0.00245 µM

O=c1c2c(on1Cc1ccc(I)cc1)CCNCC2
Ki [7]: 0.31 µM | Ki [14]: 0.0102 µM | Activity [15]: Dose-dependent effect | Activity [16]: inactive | Activity [17]: inactive | Activity [18]: inactive

Cc1cc2c(cc1Cl)N(C(=O)Nc1ccc(Oc3cccnc3C)nc1)CC2
Activity [19]: inactive

c1ccc(COc2noc3c2CNCC3)cc1
Activity [20]: Active | Activity [21]: Active

c1ccc(COc2noc3c2CCNCC3)cc1
Emax [1]: 84% | Emax [2]: 59% | EC50 ([3]; read-out: EC50): 0.24 µM | EC50 [4]: 0.23 µM | EC50 [5]: 1.3 µM | EC50 [6]: 0.1 µM | Ki [7]: 1.2 µM | Ratio EC50 [22]: 2 | Emax [8]: 105% | Ki ([9]; read-out: Ki): 3.3 µM | Emax [10]: 77% | Ratio EC50 [23]: 2

CCn1oc2c(c1=O)CCNCC2
Activity [11]: Active | Ki [7]: 300 µM | Ki ([9]; read-out: Ki): 300 µM | Activity [24]: Active

COc1noc2c1CNCC2
Activity [11]: Active | Activity [24]: Active

CCCn1oc2c(c1=O)CCNCC2
Activity [11]: Active | Ki [7]: 100 µM | Ki ([9]; read-out: Ki): 100 µM | Activity [24]: Active

NCCc1c[nH]c2ccc(O)cc12
Activity [16]: inactive | Activity [19]: inactive | Activity [17]: inactive | Activity [18]: inactive

CN1CCN2c3ccccc3Cc3ccccc3C2C1 (stereo unspecified)
Activity [16]: inactive | Activity [19]: inactive | Activity [17]: inactive | Activity [18]: inactive

CN1CC2c3ccccc3Oc3ccc(Cl)cc3C2C1 (racemic) [ASENAPINE]
Ki [12]: 0.0025 µM | Ki ([13]; read-out: Ki): 0.00091 µM

COc1noc2c1CCN(C)CC2
EC50 ([3]; hek293, read-out: EC50): > 1000 µM | EC50 ([3]; read-out: pEC50 (converted)): > 1000 µM | Ki [7]: > 300 µM | Ki ([9]; read-out: Ki): > 300 µM | Ki ([9]; read-out: pKi (converted)): > 316 µM | Activity [25]: inactive | Activity [21]: Active | Activity [26]: inactive

Cn1oc2c(c1=O)CCNCC2
Ki [7]: > 300 µM | Activity [20]: Active | Ki ([9]; read-out: Ki): > 300 µM | Ki ([9]; read-out: pKi (converted)): > 316 µM | Activity [21]: Active

Source: ChEMBL document CHEMBL2331121, “Design, synthesis, and pharmacological characterization of N- and O-substituted 5,6,7,8-tetrahydro-4H-isoxazolo[4,5-d]azepin-3-ol analogues: novel 5-HT(2A)/5-HT(2C) receptor agonists with pro-cognitive properties” (J Med Chem, 2013)
